Reference: ChEMBL document CHEMBL1135790, “2-Substituted 4-(thio)chromenone 6-O-sulfamates: potent inhibitors of human steroid sulfatase” (J Med Chem, 2002)

Key:
[1] = Inhibition constant as dissociation constant of the noncovalent (STS) enzyme-inhibitor complex; format: ADME
How it was run: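 Human placental microsomes (about 10 mg/mL protein) preincubated with inhibitor dilutions in 0.1 M Tris-HCl pH 7.5 for 1-20 min. Free inhibitor removed with dextran-coated charcoal. Residual activity measured in the supernatant with 4-MUS (1.5 mM before mixing), 20 min at 37 °C, stopped with NaOH, ex 355/em 460 nm. kapp from double-exponential fits. KI and kinact from a double-reciprocal plot of kapp against inhibitor concentration.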

[2] = Rate constant of inactivation
[3] = molecular target: T1, Steryl-sulfatase (Homo sapiens, UniProt P08842); experiment: Inhibitory activity against purified human steroid sulfatase (STS)
T1 sequence (P08842 whole entry): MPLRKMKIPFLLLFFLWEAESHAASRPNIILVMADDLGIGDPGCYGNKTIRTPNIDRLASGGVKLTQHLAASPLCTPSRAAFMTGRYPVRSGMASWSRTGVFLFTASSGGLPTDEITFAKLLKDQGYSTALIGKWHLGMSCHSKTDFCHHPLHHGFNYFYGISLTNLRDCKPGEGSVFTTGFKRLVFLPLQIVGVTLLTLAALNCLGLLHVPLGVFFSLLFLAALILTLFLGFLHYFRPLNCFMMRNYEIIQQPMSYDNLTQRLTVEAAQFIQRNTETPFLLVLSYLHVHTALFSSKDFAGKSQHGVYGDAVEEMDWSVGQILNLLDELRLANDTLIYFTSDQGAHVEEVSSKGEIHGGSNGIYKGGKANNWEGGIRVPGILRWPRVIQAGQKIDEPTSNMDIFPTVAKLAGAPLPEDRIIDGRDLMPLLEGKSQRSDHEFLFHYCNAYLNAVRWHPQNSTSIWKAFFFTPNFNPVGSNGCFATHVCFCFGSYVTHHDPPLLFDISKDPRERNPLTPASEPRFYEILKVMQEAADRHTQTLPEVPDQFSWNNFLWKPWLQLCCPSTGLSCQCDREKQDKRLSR
How it was run: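 Human STS from stably transfected recombinant CHO cells, microsomal fraction solubilized in Triton X-100 and purified by chromatography to >95%. Enzyme (0.6 units) mixed with 4-MUS, 0.75 mM before mixing, in 0.1 M Tris-HCl pH 7.5, 0.1% Triton. Compounds at graded concentrations from ethanol stocks (final ethanol ≤2%). Incubation 60 min, 37 °C. Stopped with 0.2 M NaOH. Fluorescence ex 355/em 448 nm. IC50 from nonlinear regression; mean of triplicates.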

[4] = Ratio of kinact (rate constant of inactivation) to that of KI (inhibition constant) indicates efficacy of irreversible inhibition.

SMILES	Ki [1]	kinact [2]	IC50 [3]	K inact/Ki [4]
NS(=O)(=O)Oc1ccc2c(c1)C(=O)CC(C13CC4CC(CC(C4)C1)C3)O2 (centres undefined)	1860 nM	0.017 s⁻¹	140 nM	–
NS(=O)(=O)Oc1ccc2oc(CCc3ccccc3)cc(=O)c2c1	–	–	190 nM	–
NS(=O)(=O)Oc1ccc2sc(-c3ccccc3)cc(=O)c2c1	–	–	62 nM	–
CC(C)(C)c1cc(=O)c2cc(OS(N)(=O)=O)ccc2s1	–	–	5.6 nM	–
NS(=O)(=O)Oc1ccc2oc(/C=C/c3ccccc3)cc(=O)c2c1	–	–	1620 nM	–
NS(=O)(=O)Oc1ccc2c(c1)C(=O)CC(c1ccccc1)O2 (centres undefined)	–	–	2580 nM	–
NS(=O)(=O)Oc1ccc2c(=O)c(-c3ccccc3)coc2c1	–	–	437 nM	–
CCCCCCCCCc1cc(=O)c2cc(OS(N)(=O)=O)ccc2o1	1700 nM	0.006 s⁻¹	403 nM	0.35 10e4 M-1 s-1
CCCCCCCCC(C)(C)c1cc(=O)c2cc(OS(N)(=O)=O)ccc2o1	–	–	78 nM	–
NS(=O)(=O)Oc1ccc2c(c1)C(O)CC(C13CC4CC(CC(C4)C1)C3)O2 (centres undefined)	–	–	291 nM	–
NS(=O)(=O)Oc1ccc2sc(C34CC5CC(CC(C5)C3)C4)cc(=O)c2c1	210 nM	0.115 s⁻¹	0.34 nM	–
CCCCCC12CCC(c3cc(=O)c4cc(OS(N)(=O)=O)ccc4o3)(CC1)CC2	500 nM	0.074 s⁻¹	11 nM	–

More lines, now with the values ahead:

Ki [1]	kinact [2]	IC50 [3]	K inact/Ki [4]	SMILES
–	–	280 nM	–	NS(=O)(=O)Oc1ccc2c(c1)C(=O)CC(C1CCCCC1)O2 (centres undefined)
–	–	1620 nM	–	NS(=O)(=O)Oc1ccc2oc(Cc3ccccc3)cc(=O)c2c1
24000 nM	0.02 s⁻¹	6330 nM	–	NS(=O)(=O)Oc1ccc2c(=O)cc(C3CCCCC3)oc2c1
–	–	722 nM	–	CCCc1cc(=O)c2cc(OS(N)(=O)=O)ccc2o1
1100 nM	0.04 s⁻¹	45 nM	–	NS(=O)(=O)Oc1ccc2oc(C3CCCCCCCCCCC3)cc(=O)c2c1
–	–	45 nM	–	CC1(C)C(c2cc(=O)c3cc(OS(N)(=O)=O)ccc3o2)C1(C)C
900 nM	0.07 s⁻¹	22 nM	–	CC(C)(C)c1cc(=O)c2cc(OS(N)(=O)=O)ccc2o1
–	–	672 nM	–	NS(=O)(=O)Oc1ccc2oc(-c3ccccc3)cc(=O)c2c1
–	–	> 100000 nM	–	CCCc1cc(=O)c2ccc(OS(N)(=O)=O)cc2o1
220 nM	0.042 s⁻¹	11 nM	–	NS(=O)(=O)Oc1ccc2oc(C3C4CC5CC3CC5C4)cc(=O)c2c1 (centres undefined)
1200 nM	0.07 s⁻¹	50 nM	–	NS(=O)(=O)Oc1ccc2c(=O)c(C3CCCCC3)coc2c1
1000 nM	0.035 s⁻¹	62 nM	–	NS(=O)(=O)Oc1ccc2oc(C3CCCCC3)cc(=O)c2c1
32000 nM	0.016 s⁻¹	11200 nM	–	NS(=O)(=O)Oc1ccc2c(c1)CCC(C1CCCCC1)O2 (centres undefined)
53700 nM	0.018 s⁻¹	24300 nM	–	NS(=O)(=O)Oc1ccc2c(c1)C(O)CC(C1CCCCC1)O2 (centres undefined)
730 nM	0.011 s⁻¹	134 nM	–	NS(=O)(=O)Oc1ccc2oc(C3CCCC3)cc(=O)c2c1
